Only a sample is shown.
Apaf1 activ = activators of human Apaf-1 apoptosome, primary screen, biochemical, DEVD-Rh110 fluorescence, uHTS. Apoptotic protease-activating factor 1 (Homo sapiens), O14727. Apaf-1 apoptosome caspase-3 activation; active compounds read low. activity change, negative = activation, % at 20 µM. actives 0.31% (n = 330,000). AID 489031, 2010;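 active = activity change at or below -40% at 20 µM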
Target sequence (O14727 whole entry, looked up): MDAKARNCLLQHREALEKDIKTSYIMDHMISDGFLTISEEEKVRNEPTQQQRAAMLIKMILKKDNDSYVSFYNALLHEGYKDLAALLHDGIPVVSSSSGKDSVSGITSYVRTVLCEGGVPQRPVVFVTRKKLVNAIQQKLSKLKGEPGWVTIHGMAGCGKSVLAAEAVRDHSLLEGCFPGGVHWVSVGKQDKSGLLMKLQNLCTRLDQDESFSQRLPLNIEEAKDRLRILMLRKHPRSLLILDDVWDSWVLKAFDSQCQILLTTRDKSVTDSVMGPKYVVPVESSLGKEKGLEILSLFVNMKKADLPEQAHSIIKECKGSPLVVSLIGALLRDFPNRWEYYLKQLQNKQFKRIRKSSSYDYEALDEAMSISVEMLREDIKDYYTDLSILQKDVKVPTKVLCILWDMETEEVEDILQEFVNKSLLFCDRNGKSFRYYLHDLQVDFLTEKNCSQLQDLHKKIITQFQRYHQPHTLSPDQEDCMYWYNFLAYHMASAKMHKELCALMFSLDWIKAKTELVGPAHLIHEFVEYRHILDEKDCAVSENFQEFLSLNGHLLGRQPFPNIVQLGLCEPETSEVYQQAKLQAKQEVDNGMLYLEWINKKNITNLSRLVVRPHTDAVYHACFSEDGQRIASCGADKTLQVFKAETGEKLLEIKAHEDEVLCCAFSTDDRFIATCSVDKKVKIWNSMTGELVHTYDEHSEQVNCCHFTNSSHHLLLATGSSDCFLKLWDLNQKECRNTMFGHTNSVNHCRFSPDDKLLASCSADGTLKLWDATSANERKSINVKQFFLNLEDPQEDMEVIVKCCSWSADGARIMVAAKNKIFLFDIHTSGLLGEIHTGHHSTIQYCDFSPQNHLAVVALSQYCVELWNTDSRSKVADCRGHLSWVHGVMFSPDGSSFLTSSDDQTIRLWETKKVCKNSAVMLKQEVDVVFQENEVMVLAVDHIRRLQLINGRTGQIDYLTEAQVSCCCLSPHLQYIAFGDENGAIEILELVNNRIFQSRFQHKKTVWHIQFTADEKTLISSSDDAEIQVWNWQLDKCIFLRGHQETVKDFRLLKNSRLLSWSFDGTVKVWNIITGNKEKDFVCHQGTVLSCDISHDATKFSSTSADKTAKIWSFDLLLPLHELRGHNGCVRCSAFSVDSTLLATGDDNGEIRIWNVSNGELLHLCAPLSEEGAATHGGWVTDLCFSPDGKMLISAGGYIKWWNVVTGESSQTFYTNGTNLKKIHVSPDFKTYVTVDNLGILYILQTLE
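Material: reconstituted apoptosome of Apaf-1, cytochrome c, caspase-9, procaspase-3; times: 30 min preincubation, 50 min reaction, room temperature; measured by: fluorescence, 540 nm emission, 480 nm excitation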
Rh110 act interf = Rh110 fluorescence interference by putative Apaf-1 activators, confirmation, artefact control for Apaf-1 activator project, biochemical, 20 µM; AID 504616, 2011; 980 tested, under 10 active; fluorescence interference (activity change), % at 20 µM, hits read low; quenched caspase reaction, Ex480/Em540; shares compounds with Apaf1 activ;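 active = mean activity change at or below -40% when tested at 20 µM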
Apaf-1 act conf2 = Apaf-1 activators, single-dose retest, confirmation, biochemical, fluorescence, DEVD-Rh110, 20 µM; actives 5% (n = 980); activity change, negative = activation, % at 20 µM; shares compounds with Apaf1 activ; reconstituted apoptosome caspase-3 activity; active compounds read low;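 active = mean activity change at or below -40%, meaning activation of 40% or more, at 20 µM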
* hit, by the source's call.

`Nc1cc2nc3ccccc3nc2cc1N` gave Apaf1 activ 62.
`CCOC(=O)C(O)(c1ccc(N(C)C(=O)c2ccc(Cl)c(Cl)c2)cc1)C(F)(F)F` (stereo not drawn) gave Apaf1 activ -190*, Rh110 act interf -2 and Apaf-1 act conf2 23.
CCOc1ccc(Cl)cc1CNCCc1ccc(F)cc1 was read as Apaf1 activ -44*, Rh110 act interf -1 and Apaf-1 act conf2 11.
ClC1C(Cl)C(Cl)C(Cl)C(Cl)C1Cl (stereo not drawn) was read as Apaf1 activ -2.
Screening Nc1c(C(=O)NCCCc2ccccc2)c2nc3ccccc3nc2n1Cc1cccs1 returned Apaf1 activ 84.
`Nc1c(C(=O)NCc2ccco2)c2nc3ccccc3nc2n1CCN1CCOCC1` gave Apaf1 activ 44.
Screening CCCCOCCCn1c(N)c(C(=O)OCCOC)c2nc3ccccc3nc21 returned Apaf1 activ 66.
C=CCN1CC[C@]23c4c5ccc(O)c4O[C@H]2C(=O)CC[C@@]3(O)[C@H]1C5 was read as Apaf1 activ 15.
`CCCCn1c(NS(=O)(=O)c2ccc(C)cc2)c(C(=O)OCC)c2nc3ccccc3nc21` gave Apaf1 activ 90.
Screening NC(Cc1cc(O)c(O)cc1O)C(=O)O (stereo not drawn) returned Apaf1 activ 84.
For CCN(CC)c1ccc(N=Cc2c(O)n(-c3cc(OC)ccc3OC)c(=O)[nH]c2=O)cc1 the results were Apaf1 activ 48.
C=CCn1c(O)c(C(C)=Nc2ccc(C(=O)O)cc2)c(=O)[nH]c1=O was read as Apaf1 activ -77*, Rh110 act interf -2 and Apaf-1 act conf2 12.
For COc1cc2c(cc1O)C[C@H]1NCCc3cc4c(c-2c31)OCO4 the results were Apaf1 activ 71.
Screening COCCCn1c(N)c(C(=O)NCCC(C)C)c2nc3ccccc3nc21 returned Apaf1 activ 91.
O=c1cc(C2CCNCC2)[nH][nH]1 was read as Apaf1 activ 58.
CCN1/C(=C\C=C\C2=[N+](CC)c3ccccc3C2(C)C)C(C)(C)c2ccccc21 was read as Apaf1 activ 56.
`CCN(CCO)c1ccc(N=Cc2c(O)n(C)c(=S)[nH]c2=O)cc1` gave Apaf1 activ 51.
Screening CNCCc1nc(N)n[nH]1 returned Apaf1 activ -74*, Rh110 act interf 4 and Apaf-1 act conf2 12.
O=C1NC(=O)N(c2ccc(Cl)cc2)C(=O)/C1=C/c1coc2ccc(O)cc2c1=O was read as Apaf1 activ -41*, Rh110 act interf 0 and Apaf-1 act conf2 17.
COc1cc(C(c2c(C)[nH]n(-c3ccccc3)c2=O)c2c(C)[nH]n(-c3ccccc3)c2=O)cc(OC)c1OC was read as Apaf1 activ 92.
`CC(C)C[C@H]1C(=O)N2CCCC2[C@]2(O)O[C@](NC(=O)[C@@H]3C=C4c5cccc6[nH]cc(c56)CC4N(C)C3)(C(C)C)C(=O)N12` (stereo partly drawn) gave Apaf1 activ 87.
For CCC(COC(=O)c1cc(OC)c(OC)c(OC)c1)(c1ccccc1)N(C)C (stereo not drawn) the results were Apaf1 activ 12.
For C[N+]1(C)[C@@H]2CC[C@H]1CC(OC(=O)[C@@H](CO)c1ccccc1)C2 (stereo partly drawn) the results were Apaf1 activ 70.
Screening COc1cc2c(cc1OC)-c1c(OC)c(OC)cc3c1[C@H](C2)N(C)CC3 returned Apaf1 activ 95.
O=[N+]([O-])c1ccc(NC2CCN(Cc3ccccc3)CC2)c2ccncc12 was read as Apaf1 activ 74.

Screening data (PubChem BioAssay)
